# Activity calls are given as the source filed them. No cut-off for these calls is given here.
# What was measured:
# [1] = system: BV-2; assay: Induction of H2S generation in mouse BV2 cells at 100 uM after 45 mins by WSP-1 fluorescence dye based spectrofluorimetric analysis; format: functional, cell-based
# How it was run: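 BV-2 cells, 72 × 10³/well, were seeded serum-free 24 h before the assay and loaded with WSP-1 for 30 min. Dye was then replaced with compound in HEPES-buffered saline, pH 7.4 (vehicle DMSO 1%). Fluorescence was recorded for 45 min, and total H₂S release was expressed as AUC of fluorescence index. Data are mean ± SE, n=9, with diallyl disulfide as reference donor.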
# [2] = system: BV-2; assay: Cytoprotection against LPS-induced cell damage in mouse BV2 cells assessed as cell viability at 1 uM preincubated with compound for 1 hr followed by LPS addition and measured after 24 hrs by cell analyser based assay (reference value: 80.6 +/- 1.2%); format: functional; conditions: read-out: Activity
# [3] = system: BV-2; assay: Antioxidant activity in mouse BV2 cells assessed as reduction in LPS-induced ROS release at 1 uM preincubated with compound for 1 hr followed by LPS addition and measured after 24 hrs by cell analyser based assay (reference value: 154 +/- 3.8%); format: functional; set-up: scale not given: the % may be the effect or the level left
# [4] = system: BV-2; assay: Inhibition of LPS-induced nitric oxide in mouse BV2 cells assessed as intracellular nitric oxide level at 1 uM preincubated with compound for 1 hr followed by LPS addition and measured after 24 hrs by cell analyser based assay (reference value: 145.7 +/- 4.4%); format: functional; set-up: scale not given: the % may be the effect or the level left
# [5] = system: SH-SY5Y; assay: Cytotoxicity against human SH-SY5Y cells assessed as cell viability up to 5 uM after 24 hrs by MTT assay; format: cell-based
# How it was run: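 SH-SY5Y cells, 2 × 10⁴/well, were allowed 24 h to attach, then exposed for 24 h to a series of concentrations (1.25–40). MTT (0.5 mg/mL in HBSS) was applied for 2 h at 37 °C, and formazan was dissolved in isopropanol and read at 570 nm (ref 690 nm). Results are % viability versus untreated cells.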
# [6] = system: SH-SY5Y; assay: Antioxidant activity in human SH-SY5Y cells assessed as inhibition of H2O2-induced intracellular ROS generation at 5 uM preincubated with compound for 24 hrs followed by H2O2 addition after 30 mins by DCFH-DA dye based fluorescence assay; format: functional, cell-based
# How it was run: (§1)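 SH-SY5Y cells, 2 × 10⁴/well, were allowed 24 h to attach, then given compound for 24 h at 37 °C. They were loaded with DCFH-DA ([…]) for 30 min at room temperature and then challenged with H₂O₂ or t-BuOOH, each at 50 µM, for 30 min. Results are percent inhibition of oxidant-induced ROS, mean ± SEM, n=3 independent experiments.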
# [7] = system: SH-SY5Y; assay: Antioxidant activity in human SH-SY5Y cells assessed as inhibition of tert-butyl hydroperoxide-induced intracellular ROS generation at 5 uM preincubated with compound for 24 hrs followed by tert-butyl hydroperoxide addition after 30 mins by DCFH-DA dye based fluorescence assay; format: functional, cell-based; how it was run: as §1
# [8] = system: SH-SY5Y; assay: Antioxidant activity in human SH-SY5Y cells assessed as increase in GSH level at 5 uM after 24 hrs by MCB-dye based fluorescence assay relative to control; format: functional
# How it was run: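 SH-SY5Y cells, 2 × 10⁴/well, were allowed 24 h to attach, then given compound for 24 h at 37 °C in 5% CO₂. Medium was replaced with monochlorobimane for 30 min at 37 °C, and fluorescence read at ex 355/em 460 nm. Results are percent increase in GSH, mean ± SEM of three independent experiments.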
# [9] = biological target: T1, Nuclear factor erythroid 2-related factor 2 (Homo sapiens) (UniProt Q16236); assay: Activation of Nrf2 in human SH-SY5Y cells at 5 uM after 1 to 6 hrs by ELISA method; format: cell-based
# T1 sequence (whole entry): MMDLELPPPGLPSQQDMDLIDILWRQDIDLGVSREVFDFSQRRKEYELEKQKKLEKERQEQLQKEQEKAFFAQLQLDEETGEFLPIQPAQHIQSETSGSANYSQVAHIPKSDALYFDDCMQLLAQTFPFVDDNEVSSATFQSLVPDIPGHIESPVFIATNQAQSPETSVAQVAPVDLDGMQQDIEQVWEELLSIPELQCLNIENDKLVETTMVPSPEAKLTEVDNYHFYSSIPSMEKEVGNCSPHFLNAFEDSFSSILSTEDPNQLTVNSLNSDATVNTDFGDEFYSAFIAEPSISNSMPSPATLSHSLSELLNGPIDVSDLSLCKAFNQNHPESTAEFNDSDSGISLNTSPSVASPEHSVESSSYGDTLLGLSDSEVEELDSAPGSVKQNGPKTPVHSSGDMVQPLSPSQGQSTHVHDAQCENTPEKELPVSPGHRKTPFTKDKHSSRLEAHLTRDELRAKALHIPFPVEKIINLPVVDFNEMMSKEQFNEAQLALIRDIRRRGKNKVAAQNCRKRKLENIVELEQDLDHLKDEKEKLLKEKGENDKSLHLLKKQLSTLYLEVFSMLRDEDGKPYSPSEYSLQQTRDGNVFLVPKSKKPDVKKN
# How it was run: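 SH-SY5Y cells, 2 × 10⁶ per dish, exposed to compound for 1, 3 and 6 h at 37 °C in 5% CO₂. Nuclear extracts were then taken and active Nrf2 measured by DNA-binding ELISA (antibody recognises ARE-bound Nrf2). Results are fold increase over matched untreated cells, mean ± SEM of three independent experiments, two-way ANOVA with Bonferroni.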
# [10] = system: SH-SY5Y; assay: Neuroprotection against amyloid beta (1 to 42 residues)-induced toxicity in human SH-SY5Y cells preincubated for 24 hrs followed by amyloid beta addition and measured after 4 hrs by MTT-based exocytosis assay; format: functional, cell-based
# How it was run: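 Aβ1-42 was dissolved in hexafluoroisopropanol (1 mg/mL), sonicated, held 24 h at room temperature and lyophilised. SH-SY5Y cells, 3 × 10⁴/well, were pretreated 24 h with compound and then given Aβ1-42 oligomers for 4 h at 37 °C. MTT (0.5 mg/mL in HBSS) was applied for 1 h, granules were solubilised in 10% Tween-20, and absorbance read at 570 nm (ref 690).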
# [11] = system: BV-2; assay: Inhibition of LPS-induced nitric oxide in mouse BV2 cells assessed as reduction in intracellular nitric oxide level at 1 uM preincubated with compound for 1 hr followed by LPS addition and measured after 24 hrs by cell analyser based assay (reference value: 145.7 +/- 4.4%); format: functional
# [12] = system: BV-2; assay: Cytoprotection against LPS-induced cell damage in mouse BV2 cells assessed as increase in cell viability at 1 uM preincubated with compound for 1 hr followed by LPS addition and measured after 24 hrs by cell analyser based assay (reference value: 80.6 +/- 1.2%); format: functional
# [13] = system: BV-2; assay: Antioxidant activity in mouse BV2 cells assessed as effect on LPS-induced ROS release at 1 uM preincubated with compound for 1 hr followed by LPS addition and measured after 24 hrs by cell analyser based assay (reference value: 154 +/- 3.8%); format: functional
Compound,Activity [1],viability at 1 µM [2] [%],Activity [3],Activity [4] [%],Activity [5],Activity [6],Activity [7],Activity [8] [%],Activity [9],Activity [10],inhibition [11],Activity [12],Activity [13]
CCN(C)C(=O)Oc1cccc(NC(=O)CSCCCCN=C=S)c1,Active,93,30 - 35%,114,Non-Toxic,Active,Active,35.6,Active,inactive,Active,–,–
CCN(C)C(=O)Oc1cccc(CCNC(=O)CSCCCCN=C=S)c1,Active,–,30 - 35%,98.8,Non-Toxic,–,–,–,–,inactive,Active,Active,–
CCN(C)C(=O)Oc1cccc([C@H](C)N(C)C)c1 [RIVASTIGMINE],Active,84,–,–,–,–,–,–,–,–,Active,–,inactive
CCN(C)C(=O)Oc1cccc(CNC(=O)CSCCCCN=C=S)c1,Active,–,30 - 35%,125.9,Non-Toxic,Active,Active,25.73,inactive,inactive,Active,Active,–
CCN(C)C(=O)Oc1cccc(CCNC(=O)C[S+]([O-])CCCCN=C=S)c1 (stereo unspecified),Active,–,30 - 35%,–,Non-Toxic,–,–,–,–,inactive,Active,–,–
C=CCSSCC=C,Active,–,–,–,–,–,–,–,–,–,–,–,–
CCN(C)C(=O)Oc1cccc(NC(=O)C[S+]([O-])CCCCN=C=S)c1 (stereo unspecified),Active,–,30 - 35%,–,Non-Toxic,–,–,–,–,inactive,Active,Active,–
CCN(C)C(=O)Oc1cccc(CNC(=O)C[S+]([O-])CCCCN=C=S)c1 (stereo unspecified),Active,–,30 - 35%,–,Non-Toxic,–,–,–,–,inactive,Active,Active,–

# Source: ChEMBL document CHEMBL4311984, “Design and synthesis of H2S-donor hybrids: A new treatment for Alzheimer's disease?” (Eur J Med Chem, 2019)
